Assay results: PubChem BioAssay
Values without a mark were called inactive. Inconclusive results are not listed. Active and inactive are the calls of the source.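 How the source made its calls, unless noted: active means RAM network inhibition above 8.4% in each of two replicates, 3 SD over the compound average; inconclusive means above 8.4% inhibition in only one replicate; inactive means 8.4% inhibition or less in each replicate.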

Key:
[1] = OD615 S. cerevisiae growth inhibition, permissive medium, pilot counter-assay, permissive growth control for S. cerevisiae lifespan shortening project (AID 705;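 active means growth inhibition above 25% in both replicates, a cutoff set 3 SD above the mean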); conditions: OD615, 24 h, at 10 µM, hits give high values
How it was run: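 System – S. cerevisiae with engineered DeaD lifespan system · Buffer or medium – SC raffinose/galactose permissive medium · Schedule – cells pre-grown 4 h, then 24 h compound exposure, 30 °C humidified · Technique – culture turbidity as optical density at 615 nm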

[2] = Restrictive medium S. cerevisiae growth inhibition, OD615, pilot screen of yeast lifespan reduction project, restrictive growth control (AID 706;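 active means growth inhibition above a set limit, 3 SD over mean compound inhibition, in both replicates, cut at about 43% in these data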;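 further: modified DeaD lifespan yeast strain shifted to restrictive glucose medium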); conditions: OD615, 48 h, at 10 µM, hits give high values
How it was run: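 Material: engineered S. cerevisiae DeaD strain / Medium: glucose-based CSMM-D restrictive medium / Compound: single dose of 10 µM compound final, 0.25% DMSO / Timing: 4 h pre-incubation, 48 h exposure at 30 °C / Technique: OD615 absorbance reading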

[3] = viability gain of MRP-1-high H69AR cells under doxorubicin, pilot screen, MRP-1 activator project, CellTiter-Glo, duplicate (AID 807;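 active means viability increase at or above a cutoff of the median across tested compounds plus 3 SD, cut at about 8.5% in these data, passing the limit was not always enough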;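 further: compound pretreatment 18-22 h then 72 h combined with doxorubicin; 0% = doxorubicin alone and 100% = vehicle without doxorubicin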); conditions: H69AR viability with doxorubicin, CellTiter-Glo luminescence; at 10 µM; hits give high values
[4] = growth suppression of beta-catenin knockout HCT116, pilot screen, human colon tumor cells (AID 823;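 active means cell viability at or below a set limit in both duplicate runs, the limit being the all-compound median minus 4 SD, cut at about 23% in these data, passing the limit was not always enough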;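 further: 0% = wells killed by 20 µM Hyamine and 100% = untreated DMSO cell wells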); conditions: CellTiter-Glo, 60 h, at 10 µM, hits give low values
[5] = growth suppression of PTEN-deleted HCT116, pilot screen, cell-based, HCT116 clonal line, CellTiter-Glo (AID 824;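 active means viability at or below 27.92% in each of two runs, the all-compound median minus 4 SD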;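 further: 0% = 20 µM Hyamine control and 100% = vehicle cell control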); conditions: 60 h, at 10 µM, hits give low values
[6] = inhibitors of the yeast RAM network, pilot screen, dse1pr::URA3 reporter, 5-FOA selection (AID 869;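 active means inhibition over a set limit, the all-compound mean plus 3 SD, in both replicate runs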;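 further: 0% = DMSO wells with no growth and 100% = 10 µM 1-NA-PP1 with full growth; RAM network block rescues cells from 5-FOA so hits raise OD615 growth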); conditions: S. cerevisiae dse1pr::URA3 5-FOA growth, OD615, 2 d; at 10 µM; hits give high values; strain carries analog-sensitive mutant Cbk1 kinase
[7] = RAM signaling pathway blockade in yeast – S. cerevisiae, Pdr1DBD-CYC8 efflux-inhibited sensitized strain, primary screen (AID 1298);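 further: 0% = DMSO untreated cells without growth and 100% = 10 µM 1-NA-PP1 full growth; higher means more yeast growth rescued from 5-FOA killing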; conditions: S. cerevisiae cbk1-as DSE1-URA3 strain, 5-FOA growth OD615, 2 d; at 50 µM; hits give high values

| Compound | growth inhibition [1] [%] | growth inhibition [2] [%] | viability increase [3] [%] | viability [4] | viability [5] | inhibition [6] [%] | RAM network inhibition [7] [%] |
| --- | --- | --- | --- | --- | --- | --- | --- |
| COc1ccccc1S(=O)(=O)Cc1ccc(C(=O)NCc2ccc3c(c2)OCO3)o1 | -4.21 | -26.9 | -2.83 | 91.9% | 87.4% | 1.9 | 6.73 |
| O=C(NCc1ccc2c(c1)OCO2)c1cnc2n(c1=O)CCS2 | -2.39 | 4.35 | -0.06 | 95.9% | 98% | 1.17 | 1.93 |
| Cc1cccc(Cn2c(N(C)Cc3ccccc3)nc3c2c(=O)[nH]c(=O)n3C)c1 | -0.355 | -7.32 | -2.61 | 75.6% | 64.8% | 2.08 | 2.26 |
| CC1CC(C(O)c2ccccn2)C(=O)C(C(O)c2ccccn2)C1 (stereo unspecified) | 9.67 | -1.25 | -3.28 | 97.8% | 90.3% | 0.35 | -0.58 |
| Cc1cc(S(=O)(=O)N2CCN(c3ccc(F)cc3)CC2)c(C)s1 | -13.9 | -7.43 | -3.11 | 60.9% | 60.3% | 1.69 | 9.84 |
| CC(C)N1C(=O)CCC1C(=O)N1CCC(Cc2ccccc2)CC1 (stereo unspecified) | -8.06 | 0.645 | 1.19 | 102% | 95.3% | 1.92 | 2.34 |
| Cc1cc(C)n2nc(S(=O)(=O)NCCc3ccccc3)nc2n1 | -6.26 | -8.79 | -0.6 | 111% | 100% | 2.72 | 1.3 |
| Cc1ccnc(Nc2nc3ccccc3o2)n1 | 2.6 | 24.6 | -4.36 | 62% | 57.7% | 0.905 | 4.15 |
| Cc1ccc(C)c(Nc2ncnc3nc[nH]c23)c1 | -3.29 | 0.02 | -1.34 | 103% | 103% | 1.55 | 2.66 |
| CCCCC(=O)OCCNC(=O)c1cc2ccccc2oc1=O | -3.98 | -0.93 | -2.04 | 92.3% | 95.2% | 2.96 | 2.46 |
| CN1CCN(Cc2c(O)ccc3occ(C(=O)c4ccccc4)c23)CC1 | -13 | -16.2 | -4 | 73% | 79% | 1.56 | 7.8 |
| CCOC(=O)C1CCCN(C(=O)c2ccccc2Oc2ccccc2)C1 (stereo unspecified) | -6.35 | -9.14 | -1.3 | 91.1% | 102% | 0.545 | 1.27 |
| COc1ccc(S(=O)(=O)Cc2ccc(C(=O)N3CCc4ccccc4C3)o2)cc1 | -5.74 | -5.21 | -0.44 | 92.7% | 94.1% | 0.315 | 7.28 |
| O=C(Nc1c(C(=O)N2CCCCC2)cnn1-c1ccccc1)c1ccccc1 | -13.8 | -4.25 | -1.28 | 105% | 92% | 1.99 | 2.44 |
| O=C(Nc1cccc(F)c1)c1ccc(S(=O)(=O)N2CCOCC2)cc1 | -17 | -7.46 | -2.24 | 98.3% | 99.6% | 1.13 | -1.21 |
| Cc1ccc(-c2nc3cccnc3o2)cc1NC(=O)COc1ccc(Cl)cc1C | -19.4 | -8.21 | -8.36 | 17.5% (active) | 4.66% (active) | 1.5 | 8.1 |
| CCCCC(CC)CNC(=O)CCS(=O)(=O)c1cccc2nonc12 (stereo unspecified) | 1.79 | -0.105 | -0.88 | 92.2% | 91.4% | 2.17 | 3.63 |
| CCc1ccc(C2N(c3ccc(OC)cc3)C(=O)C3CCCN32)cc1 (stereo unspecified) | 2.83 | -2.37 | -1.6 | 95.3% | 101% | 0.83 | 0.23 |
